Measured values as given in ChEMBL document CHEMBL1158534, “Antimicrobial activity of tryptanthrins in Escherichia coli” (J Med Chem, 2010).
Converted amounts (≈) assume the structure as drawn. The source made the active and inactive calls. The rule behind the calls is not given here.

Key:
[1] = system: Escherichia coli; experiment: Antibacterial activity against Escherichia coli AS19 after 4 hrs; format: functional; settings: AS19, 4 h
[2] = system: Escherichia coli; experiment: Antibacterial activity against Escherichia coli AS19 assessed as growth inhibition at 10 ug/ml after 4 hrs; format: functional, organism-based
[3] = system: Escherichia coli; experiment: Antibacterial activity against Escherichia coli AS19 in presence of 360 nm light; format: functional, organism-based
[4] = system: Escherichia coli; experiment: Antibacterial activity against Escherichia coli AS19 at 10 ug/ml after 3 days in presence of M9 buffer; format: functional, organism-based
In short: (§1)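 Overnight LB culture of AS19 (pBRF14C) diluted to 10⁵-10⁶ cells/mL in M9 buffer (NH4Cl, Na2HPO4, KH2PO4); tryptanthrins at final 0.05-10 μg/mL (0.2-40 μM), 37 °C up to 72 h. Samples at ~12 h intervals plated on LB + ampicillin, counted after 24 h; surviving fraction relative to untreated M9 cells; duplicate samples, 4-8 repetitions.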

[5] = system: Escherichia coli; experiment: Antibacterial activity against Escherichia coli AS19 at 0.4 ug/ml after 3 days in presence of M9 buffer; format: functional, organism-based; in short: as §1
[6] = system: Escherichia coli; experiment: Antibacterial activity against Escherichia coli AS19 at 0.5 to 10 ug/ml after 3 days in presence of M9 buffer; format: functional, organism-based; settings: 0.05 to 10 ug/ml, in the assay text read “0.05 to 10 ug/ml” for “0.5 to 10 ug/ml”; in short: as §1
[7] = target: T1, DNA topoisomerase 1 (Homo sapiens) (UniProt P11387); experiment: Inhibition of human topoisomerase 1-mediated relaxation of circular DNA
T1 sequence (whole entry): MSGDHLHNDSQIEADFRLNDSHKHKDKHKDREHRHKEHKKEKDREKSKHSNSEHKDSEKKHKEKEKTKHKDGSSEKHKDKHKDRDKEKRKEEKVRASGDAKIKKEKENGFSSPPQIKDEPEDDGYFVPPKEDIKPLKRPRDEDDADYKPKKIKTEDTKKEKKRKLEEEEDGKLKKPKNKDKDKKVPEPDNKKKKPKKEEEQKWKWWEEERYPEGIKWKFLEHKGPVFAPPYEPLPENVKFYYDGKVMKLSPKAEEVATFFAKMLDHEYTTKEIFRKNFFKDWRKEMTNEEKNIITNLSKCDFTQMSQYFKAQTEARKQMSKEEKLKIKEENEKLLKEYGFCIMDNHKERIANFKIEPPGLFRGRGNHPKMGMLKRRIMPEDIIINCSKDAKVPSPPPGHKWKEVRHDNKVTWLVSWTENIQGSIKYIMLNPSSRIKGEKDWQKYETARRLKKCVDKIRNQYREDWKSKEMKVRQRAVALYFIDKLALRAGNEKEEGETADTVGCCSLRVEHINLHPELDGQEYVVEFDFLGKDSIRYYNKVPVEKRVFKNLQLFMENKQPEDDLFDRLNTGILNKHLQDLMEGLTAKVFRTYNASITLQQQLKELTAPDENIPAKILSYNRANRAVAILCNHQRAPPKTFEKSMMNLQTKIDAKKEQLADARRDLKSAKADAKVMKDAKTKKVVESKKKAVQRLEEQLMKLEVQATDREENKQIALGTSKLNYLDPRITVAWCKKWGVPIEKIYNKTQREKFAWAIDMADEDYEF
In short: (§2)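 Relaxation assay: 0.25 μg pGEM-3Z (2743 bp, CsCl-purified) with 1 U human topoisomerase I in 10 mM Tris pH 7.9, 150 mM NaCl, 0.1 mM spermidine, 5% glycerol, tryptanthrin 10-100 μg/mL, 2 h 37 °C (or pre-relaxed 1 h, then drug 1-2 h). Stopped with sarkosyl; 1.5% agarose ± 2 μg/mL chloroquine, 50 V 3-4 h, ethidium stain; drugs bound = (Ldrug−Lo)×360°/28°.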

[8] = system: Escherichia coli; experiment: Mutagenic activity in Escherichia coli assessed as induction of frame shift mutation
[9] = system: Escherichia coli; experiment: Antibacterial activity against Escherichia coli AS19 at 0.6 to 2 ug/ml; format: functional, organism-based
[10] = target: T1, DNA topoisomerase 1 (Homo sapiens); experiment: Inhibition of human topoisomerase 1-mediated relaxation of circular DNA at 100 ug/ml; in short: as §2
[11] = system: Escherichia coli; experiment: Antibacterial activity against Escherichia coli AS19 at 0.01 ug/ml; format: functional, organism-based
[12] = system: Escherichia coli; experiment: Antibacterial activity against Escherichia coli AS19 at 0.1 ug/ml; format: functional, organism-based
[13] = system: Escherichia coli; experiment: Antibacterial activity against Escherichia coli AS19 at 1 ug/ml after 4 hrs; format: functional, organism-based
[14] = system: Escherichia coli; experiment: Antibacterial activity against Escherichia coli AS19 at 2.5 to 20 ug/ml after 4 hrs; format: functional, organism-based
[15] = system: Escherichia coli; experiment: Antibacterial activity against Escherichia coli AS19 assessed as cell viability at 10 ug/ml after 20 to 24 hrs; format: functional
In short: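 LB growth assay with AS19 (pBRF14C) at 37 °C with shaking; after 20-24 h exposure, dilutions in M9 buffer plated (200-400 cells) on LB + 30 μg/mL ampicillin, colonies counted after 24 h at 37 °C; viability = treated cells/mL divided by untreated cells/mL.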

SMILES	GI50 [1] [µg/mL]	growth inhibition (GI) [2]	Activity [3]	Activity [4]	other results
O=C1c2ccccc2-n2c1nc1ccccc1c2=O [TRYPTANTHRIN]	2.25 (≈ 9.06 µM)	Active			
O=c1c2ccccc2nc2n1-c1ccc(F)cc1/C2=N\O			inactive	Active	
O=C1c2cc(F)ccc2-n2c1nc1ccccc1c2=O					Activity [5]: Active
O=C1c2ccccc2-n2c1nc1ncccc1c2=O	1.3 (≈ 5.22 µM)	Active		Active	Activity [6]: Active; inhibition [7]: inactive; fold change (FC) [8]: 22
O=Nc1c2ccccc2n2c(O)c3ccccc3nc12			inactive		
O=C1c2ccccc2-n2c1nc1nccnc1c2=O	1.5 (≈ 5.99 µM)	Active	Active	Active	Activity [9]: Active
O=c1c2cccnc2nc2n1-c1ccccc1/C2=N\O			inactive		
O=C1c2cc([N+](=O)[O-])ccc2-n2c1nc1ccccc1c2=O	0.6 (≈ 2.05 µM)	Active			inhibition [10]: inactive
O=C1c2cc(Br)ccc2-n2c1nc1ccccc1c2=O					Activity [5]: Active
O=C1c2cc(F)ccc2-n2c1nc1ncccc1c2=O	0.6 (≈ 2.25 µM)	Active		Active	Activity [11]: inactive; Activity [12]: inactive; Activity [13]: Active; Activity [14]: Active; Activity [15]: 15%; fold change (FC) [8]: 4
